From ChEMBL document CHEMBL3046177, “Plant growth inhibitory activity of p-hydroxyacetophenones and tremetones from Chilean endemic Baccharis species and some analogous: a comparative study” (J Agric Food Chem, 2002)
Calls of active or inactive are those of the source. The calls are words filed in the database; no cut-off is given here.

Assays:
Physalis ixocarpa [1] = assay: Phytotoxicity against Physalis ixocarpa assessed as inhibition of root development during seeding stage after 120 hr; assay type: functional, organism-based; conditions: for IC50: read-out: I50
Summary of the method: (§1)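 Petri-dish seedling assay on filter paper wetted with test solution (MeOH < 1%), 28 °C in the dark. Coleoptile/hypocotyl and root lengths of all germinated seeds measured after 120 h, then plants dried to constant weight at 40 °C. Three replicates; 50% inhibitory concentrations by Probit analysis of percent inhibition versus concentration.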

Trifolium pratense [2] = assay: Phytotoxicity against Trifolium pratense (red clover) assessed as inhibition of seed germination after 48 hr; assay type: functional
Summary of the method: (§2)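 Seeds of uniform size on Whatman No.1 filter paper in 85 mm Petri dishes, wetted with 8 or 10 mL deionized water or test solution (MeOH < 1%); controls got matching water/methanol. Sealed, incubated at 28 °C in the dark, scored at 48 h intervals; germination = 1 mm radicle extrusion. Three replicates.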

Trifolium pratense [3] = assay: Phytotoxicity against Trifolium pratense (red clover) assessed as inhibition of shoot development during seeding stage after 120 hr; assay type: functional, organism-based; conditions: read-out: I50; summary of the method: as §1
Trifolium pratense [4] = assay: Phytotoxicity against Trifolium pratense (red clover) assessed as inhibition of seed respiration during germination after 72 hr; assay type: functional, organism-based; conditions: read-out: I50
Summary of the method: (§3)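 Oxygen uptake of germinating seeds measured polarographically with a Clark-type electrode at 25 °C in a nonilluminated cell over 5 and 10 min, at several compound concentrations. Expressed as percent of control (100%). Three experiments; RI50 from Probit analysis.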

Spinacia oleracea [5] = assay: Inhibition of ATP synthesis in Spinacia oleracea (spinach) chloroplasts; assay type: functional
Summary of the method: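 Spinach thylakoids in 100 mM sorbitol, 5 mM MgCl2, 10 mM KCl, 1 mM Na+-tricine, pH 8, with 50 µM methyl viologen as Hill-reaction electron acceptor. Illuminated at 20 °C through 1% CuSO4 filter. ATP synthesis measured titrimetrically.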

Physalis ixocarpa [6] = assay: Phytotoxicity against Physalis ixocarpa assessed as inhibition of shoot development during seeding stage after 120 hr; assay type: functional, organism-based; conditions: for IC50: read-out: I50; summary of the method: as §1
Lactuca sativa [7] = assay: Phytotoxicity against Lactuca sativa (lettuce) assessed as inhibition of seed germination after 48 hr; assay type: functional; summary of the method: as §2
[8] = Antioxidant activity assessed as inhibition of bleaching of water soluble crocin measured every 5 min by spectrophotometric analysis; assay type: functional
Summary of the method: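 Aqueous mixture of 10 µM crocin, 1 mM t-BuOOH and 0.5 M t-BuOH with serial dilutions of test compound, placed under UV254 light; crocin bleaching (absorbance decrease) and fluorescence emission at 440 and 470 nm followed every 5 min. Three experiments, mean ± SEM.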

Spinacia oleracea [9] = assay: Inhibition of H+ uptake in Spinacia oleracea (spinach) chloroplasts; assay type: functional; conditions: for IC50: read-out: I50
Summary of the method: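 Spinach thylakoids (from isolated chloroplasts, in sorbitol/tricine/MgCl2/NaCl buffer, pH 7.8) in 100 mM sorbitol, 5 mM MgCl2, 10 mM KCl, 1 mM Na+-tricine, pH 8, with 50 µM methyl viologen. Illuminated at 20 °C through 1% CuSO4 filter. H+ uptake recorded as pH rise from 8.0 to 8.1 with combination microelectrode on expanded scale.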

Physalis ixocarpa [10] = assay: Phytotoxicity against Physalis ixocarpa assessed as inhibition of seed germination after 48 hr; assay type: functional; summary of the method: as §2
Lactuca sativa [11] = assay: Phytotoxicity against Lactuca sativa (lettuce) assessed as inhibition of seed respiration during germination after 72 hr; assay type: functional, organism-based; conditions: read-out: I50; summary of the method: as §3
Phaseolus vulgaris = assay: Inhibition of mitochondrial respiration in Phaseolus vulgaris root mitochondria assessed as reduction of oxygen uptake; assay type: functional; conditions: read-out: I50
Summary of the method: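 Mitochondria from roots of 72 h dark-grown (28 °C) bean seedlings, Percoll-gradient purified, 0.3-0.5 mg protein (Bradford) per run; integrity checked with HCN. Compounds in 0.5% methanol added after a constant state 3 rate with […] was reached. O2 uptake by Clark electrode; control is mitochondria with 0.5% MeOH. Three experiments; I50 by Probit.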

Lactuca sativa [12] = assay: Phytotoxicity against Lactuca sativa (lettuce) assessed as inhibition of root development during seeding stage after 120 hr; assay type: functional, organism-based; conditions: read-out: I50; summary of the method: as §1
Lolium multiflorum [13] = assay: Phytotoxicity against Lolium multiflorum (Italian ryegrass) assessed as inhibition of seed germination after 48 hr; assay type: functional; summary of the method: as §2
Lolium multiflorum [14] = assay: Phytotoxicity against Lolium multiflorum (Italian ryegrass) assessed as inhibition of shoot development during seeding stage after 120 hr; assay type: functional, organism-based; conditions: read-out: I50; summary of the method: as §1
Lactuca sativa [15] = assay: Phytotoxicity against Lactuca sativa (lettuce) assessed as inhibition of shoot development during seeding stage after 120 hr; assay type: functional, organism-based; conditions: read-out: I50; summary of the method: as §1
Trifolium pratense [16] = assay: Phytotoxicity against Trifolium pratense (red clover) assessed as inhibition of root development during seeding stage after 120 hr; assay type: functional, organism-based; conditions: read-out: I50; summary of the method: as §1
Physalis ixocarpa [17] = assay: Phytotoxicity against Physalis ixocarpa assessed as inhibition of seed respiration during germination after 72 hr; assay type: functional, organism-based; conditions: read-out: I50; summary of the method: as §3
Lolium multiflorum [18] = assay: Phytotoxicity against Lolium multiflorum (Italian ryegrass) assessed as inhibition of seed respiration during germination after 72 hr; assay type: functional, organism-based; conditions: read-out: I50; summary of the method: as §3
Lolium multiflorum [19] = assay: Phytotoxicity against Lolium multiflorum (Italian ryegrass) assessed as inhibition of root development during seeding stage after 120 hr; assay type: functional, organism-based; conditions: read-out: I50; summary of the method: as §1
[20] = test system: Radical scavenging activity; assay: Antioxidant activity assessed as DPPH free radical scavenging activity after 30 min by TLC autographic assay; assay type: functional; conditions: in the assay text read “spectrophotometric assay” for “TLC autographic assay”; read-out: I50
Trifolium pratense [21] = assay: Increase of root development during seeding stage in Trifolium pratense (red clover) at 50 to 300 uM after 120 hr; assay type: functional, organism-based; summary of the method: as §1
Lactuca sativa [22] = assay: Increase of root development during seeding stage in Lactuca sativa (lettuce) at 50 to 300 uM after 120 hr; assay type: functional, organism-based; summary of the method: as §1
[23] = test system: Lolium multiflorum (ryegrass); assay: Phytotoxicity against Lolium multiflorum (ryegrass) assessed as inhibition of seed germination at 500 uM after 48 hr
Trifolium pratense [24] = assay: Phytotoxicity against Trifolium pratense (red clover) assessed as inhibition of seed respiration during germination after 24 hr; assay type: functional, organism-based; summary of the method: as §3
Lolium multiflorum [25] = assay: Phytotoxicity against Lolium multiflorum (Italian ryegrass) assessed as inhibition of seed germination at 500 uM after 48 hr; assay type: functional; summary of the method: as §2
Lactuca sativa [26] = assay: Phytotoxicity against Lactuca sativa (lettuce) assessed as inhibition of seed respiration during germination after 24 hr; assay type: functional, organism-based; summary of the method: as §3
Lolium multiflorum [27] = assay: Increase of seed respiration during germination in Lolium multiflorum (Italian ryegrass)at 30 uM; assay type: functional, organism-based; summary of the method: as §3
Trifolium pratense [28] = assay: Increase of shoot development during seeding stage in Trifolium pratense (red clover) at 200 uM after 120 hr; assay type: functional, organism-based; summary of the method: as §1
Physalis ixocarpa [29] = assay: Increase of shoot development during seeding stage in Physalis ixocarpa up to 50 uM after 120 hr; assay type: functional, organism-based; summary of the method: as §1
Lolium multiflorum [30] = assay: Phytotoxicity against Lolium multiflorum (Italian ryegrass) assessed as inhibition of seed respiration during germination at 300 to 500 uM after 24 hr; assay type: functional, organism-based; summary of the method: as §3
Lolium multiflorum [31] = assay: Phytotoxicity against Lolium multiflorum (Italian ryegrass) assessed as inhibition of seed respiration during germination after 24 hr; assay type: functional, organism-based; summary of the method: as §3
Physalis ixocarpa [32] = assay: Phytotoxicity against Physalis ixocarpa assessed as inhibition of seed respiration during germination after 24 hr; assay type: functional, organism-based; summary of the method: as §3

Work on `CC(=O)c1ccc2c(c1)CC(C1(C)CO1)O2` (stereo not drawn) [10,11-EPOXY TREMETONE] yielded an IC50 (Physalis ixocarpa [1]) of 15.7 µM, a GI50 (Trifolium pratense [2]) of 22.3 µM and an IC50 (Trifolium pratense [3]) of 14.3 µM. For the same compound, the IC50 (Trifolium pratense [4]) was 49.1 µM, the inhibition (Spinacia oleracea [5]) was “Dose-dependent effect” and the IC50 (Physalis ixocarpa [6]) was 5.8 µM. For the same compound, the GI50 (Lactuca sativa [7]) was 36.1 µM, the inhibition [8] was “Active” and the inhibition (Spinacia oleracea [9]) was “Dose-dependent effect”. It also gave an IC50 (Spinacia oleracea [9]) of 40.7 µM, a GI50 (Physalis ixocarpa [10]) of 19.2 µM and an IC50 (Lactuca sativa [11]) of 58 µM. It also gave an IC50 (Phaseolus vulgaris) of 109 µM, an IC50 (Lactuca sativa [12]) of 33.8 µM and a GI50 (Lolium multiflorum [13]) of 65.6 µM. The IC50 (Lolium multiflorum [14]) was 65.9 µM, the IC50 (Lactuca sativa [15]) was 33 µM and the IC50 (Trifolium pratense [16]) was 16.2 µM. For the same compound, the IC50 (Physalis ixocarpa [17]) was 57.5 µM, the IC50 (Lolium multiflorum [18]) was 67.9 µM and the IC50 (Lolium multiflorum [19]) was 72.6 µM. For the same compound, the IC50 [20] was 62.6 µM.

`CC(=O)c1ccc2c(c1O)C[C@H](C1(C)CO1)O2` (stereo partly drawn) gave an IC50 (Physalis ixocarpa [1]) of 9.9 µM, a GI50 (Trifolium pratense [2]) of 7.1 µM and an IC50 (Trifolium pratense [3]) of 7.2 µM. For the same compound, the IC50 (Trifolium pratense [4]) was 10.1 µM, the inhibition (Spinacia oleracea [5]) was “Dose-dependent effect” and the IC50 (Physalis ixocarpa [6]) was 7.7 µM. For the same compound, the GI50 (Lactuca sativa [7]) was 11.5 µM, the inhibition [8] was “Active” and the inhibition (Spinacia oleracea [9]) was “Dose-dependent effect”. The IC50 (Spinacia oleracea [9]) was 13.8 µM, the GI50 (Physalis ixocarpa [10]) was 8.7 µM and the IC50 (Lactuca sativa [11]) was 11 µM. It also gave an IC50 (Phaseolus vulgaris) of 17.1 µM, an IC50 (Lactuca sativa [12]) of 10.9 µM and a GI50 (Lolium multiflorum [13]) of 10.4 µM. It also gave an IC50 (Lolium multiflorum [14]) of 11.2 µM, an IC50 (Lactuca sativa [15]) of 10.5 µM and an IC50 (Trifolium pratense [16]) of 7.1 µM. It also gave an IC50 (Physalis ixocarpa [17]) of 15.8 µM, an IC50 (Lolium multiflorum [18]) of 18 µM and an IC50 (Lolium multiflorum [19]) of 11.9 µM. It also gave an IC50 [20] of 30.6 µM.

With `CC(=O)Oc1ccc(C(C)=O)cc1` [4-(ACETATE)ACETOPHENONE] the I50 (Physalis ixocarpa [1]) was “inactive”, the Activity (Trifolium pratense [21]) was “Active” and the GI50 (Trifolium pratense [2]) was 233 µM. For the same compound, the IC50 (Trifolium pratense [3]) was 234 µM, the Activity (Lactuca sativa [22]) was “Active” and the I50 (Physalis ixocarpa [6]) was “inactive”. For the same compound, the GI50 (Lactuca sativa [7]) was 41 µM, the inhibition at 500 µM [23] was 30% and the I50 (Trifolium pratense [24]) was “inactive”. The inhibition at 500 µM (Lolium multiflorum [25]) was 30%, the I50 (Lactuca sativa [26]) was “inactive” and the Activity (Lolium multiflorum [27]) was “Active”. For the same compound, the GI50 (Physalis ixocarpa [10]) was “inactive”, the IC50 (Lactuca sativa [12]) was 38.9 µM and the GI50 (Lolium multiflorum [13]) was 75.3 µM. For the same compound, the IC50 (Lolium multiflorum [14]) was 77.3 µM, the IC50 (Lactuca sativa [15]) was 39.1 µM and the Activity (Trifolium pratense [28]) was “Active”. The IC50 (Trifolium pratense [16]) was 221 µM, the Activity (Physalis ixocarpa [29]) was “Active” and the Activity (Lolium multiflorum [30]) was “Active”. The I50 (Lolium multiflorum [31]) was “inactive”, the I50 (Physalis ixocarpa [32]) was “inactive” and the IC50 (Lolium multiflorum [19]) was 75.5 µM.
